Only some compounds are listed: those with a hit (about 2.2% of all), similar ones and a draw of the others.
ASAP1 GAP inh: inhibitors of human ASAP1 ArfGAP activity; AID 624377; inhibition, % at 16.5 µM; ASAP1-stimulated ARF1 GTP hydrolysis, GDP FP detection; Q9ULH1; 360,000 tested, 0.19% active; in the data active = inhibition above about 25%;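 also: 0% = vehicle with enzyme and substrate and 100% = no enzyme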
Target sequence (Q9ULH1 325-724 limits assumed): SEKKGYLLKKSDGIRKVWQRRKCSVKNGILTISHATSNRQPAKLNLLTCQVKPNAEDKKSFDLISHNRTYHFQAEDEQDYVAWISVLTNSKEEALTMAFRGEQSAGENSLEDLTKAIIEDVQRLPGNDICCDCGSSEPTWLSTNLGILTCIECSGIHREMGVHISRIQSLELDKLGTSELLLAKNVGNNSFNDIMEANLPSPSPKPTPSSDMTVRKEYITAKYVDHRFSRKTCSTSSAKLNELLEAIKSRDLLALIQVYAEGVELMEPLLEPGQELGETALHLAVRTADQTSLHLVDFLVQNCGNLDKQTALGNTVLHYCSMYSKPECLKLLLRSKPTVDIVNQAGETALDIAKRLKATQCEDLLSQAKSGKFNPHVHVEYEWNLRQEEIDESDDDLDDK
ARFGAP1 inhibitor: rat ARFGAP1 inhibition; inhibition, % at 16.5 µM; AID 651572; Q62848; Arfgap1-stimulated ARF1 GTP hydrolysis, GDP FP detection; 360,000 tested, 0.26% active;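 active = inhibition above a per-plate limit, mean inhibition of low control wells plus 3 SD, cut at about 25% in these data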;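 also: 0% = DMSO wells with enzyme and 100% = wells lacking Arfgap1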
Target sequence (Q62848 1-136 limits assumed): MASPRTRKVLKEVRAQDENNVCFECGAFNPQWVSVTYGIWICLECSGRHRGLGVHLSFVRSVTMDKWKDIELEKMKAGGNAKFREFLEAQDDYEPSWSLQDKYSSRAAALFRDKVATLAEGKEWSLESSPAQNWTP
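System: truncated rat Arfgap1 GAP domain / Medium: HEPES-based buffer, pH 7.5 / Also added: N-terminally truncated human ARF1-GTP substrate / Incubation: enzyme reaction 120 min at 25 °C after 20 min preincubation / Measured by: FP of antibody-bound GDP Alexa 633 tracer, ex 620/em 688 nm / Replicates: singlicate, each compound tested once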
NadD block: NadD (S. aureus) enzyme inhibition; purified NadD enzyme, colorimetric absorbance read-out; inhibition, % at 20 µM; 360,000 tested, 0.78% active; AID 602399; in the data active = inhibition above about 26%
rCAG RNA binder: binds r(CAG) RNA repeats; r(CAG) RNA repeat, TO-PRO-1 dye displacement fluorescence; inhibition, % at 3 µM; 370,000 tested, 1.3% active; AID 651821;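 active = inhibition above the plate cutoff, the mean of all test compounds on that plate plus 3 SD, cut at about 35% in these data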;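 also: 0% = DMSO alone and 100% = 100 µM mitoxantrone as full dye displacement; higher means more dye released from RNA so lower well fluorescence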
ASAP1 inh confirm: ASAP1 inhibition confirmed | shares compounds with ASAP1 GAP inh | ASAP1-stimulated Arf1 GTPase, GDP fluorescence polarization | inhibition, % at 16.5 µM | 620 tested, 37% active | AID 624431;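 active = mean inhibition over triplicates exceeds the hit threshold derived for the earlier primary screening run, cut at about 25% in these data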
Numbers without * were called inactive; / = no result shown; ! = not confirmed by another sample.

SMILES	ASAP1 GAP inh	ARFGAP1 inhibitor	NadD block	rCAG RNA binder	ASAP1 inh confirm
Cc1cc(N=Cc2c(O)n(-c3ccc4c(c3)OCO4)c(=O)c3ccccc23)ccn1	39.4*	-8.5	-4.6	6.1	50.4*
CCS(=O)(=O)C1=NN2C(=N)/C(=C\c3ccc(OC(=O)c4ccco4)cc3)C(=O)N=C2S1	4.8	0.2	4.3	24.1	/
FC(F)(F)c1ccccc1Cc1c(-c2ccccc2)nc2ccc(Cl)cn12	4.6	-5.7	5.3	16.9	/
Cc1ccc(-c2[nH]nc(N)c2N=Nc2ccccc2C)cc1	27.0*	19.2	-5.9	32.4	20.3
COCCNC(=O)C1(C)Cc2c(-c3ccc4c(c3)OCO4)ccnc2O1 (centres undefined)	-9.7	4.6	3.0	1.3	/
COc1ccc(C(=O)NC(=S)Nc2ccc3oc(=O)ccc3c2)cc1	59.0*	13.8	0.5	0.4	78.5*
COc1ccccc1NS(=O)(=O)c1ccc(C)c(C(=O)Nc2cc(C)on2)c1	26.0*	1.6	-0.5	2.7	7.5
Cc1cc(C)c(S(=O)(=O)c2ccccc2)c(OC(=O)c2c(F)cccc2F)n1	25.6*	21.3	-5.6	-5.8	11.2
COc1ccc(CN2C[C@]3(C=C(C)Cn4c(=O)n(-c5ccccc5)c(=O)n43)N(C(=O)OCc3ccccc3)C2=NC(=O)c2ccccc2)c(OC)c1	/	/	/	10.8	/
Cn1cccc1Cc1nnc(SCC(=O)N2CCOCC2)n1-c1ccc(F)cc1	25.4*	9.3	0.8	1.0	0.5
Cc1ccccc1Nc1cc2ccccc2c(=O)[nH]1	/	/	-1.1	/	/
O=C(COC(=O)c1cnccn1)NC1CCCc2ccccc21 (centres undefined)	47.8*	-5.7	1.6	5.4	3.6
CN1CCCCC(NC(=O)c2ccc(C#N)cc2)C1=O (centres undefined)	-0.2	0.4	/	1.1	/
COC(=O)[C@]12C[C@H](CC(=O)NCc3ccc(OC)c(OC)c3)C(=O)N(CCc3ccc(OC)c(OC)c3)C1=C[C@H](C1CCCC1)O[C@@H]2C	/	/	/	3.3	/
CCOC(=O)[C@]12CCCC3=C1N(CCC3)C(=O)[C@@H](CC(=O)N1CCCCC1)C2	/	/	/	-0.6	/
O=C1CCn2c1c(O)c1ccccc1c2=O	37.3*	9.3	3.4	0.1	15.4
Fc1ccc(Nc2nc(-c3ccncc3)nc3ccccc23)cc1F	37.8*	6.2	3.1	2.8	35.6*
CCOC(=O)Cn1c(-c2ccccc2)nc2ccccc2c1=O	25.6*	4.2	2.2	0.2	-0.1
Cc1ccc(S(=O)(=O)N2[C@@H](c3ccc(F)cc3)C(C(=O)O)=CC[C@H]2c2cccc(C)c2)cc1	-9.9	3.1	3.8	8.8	/
Cc1cc(C)n(/N=C/c2ccco2)c(=O)c1C#N	24.9*	2.0	-1.3	5.7	0.4
O=C(CSc1nn(-c2ccccc2)c(=S)s1)Nc1ncccn1	25.9*	11.9	0.5	5.4	43.9*
COCC#Cc1ccc2c(c1)O[C@H](CN(C)C(=O)c1ccccc1)[C@@H](C)CN([C@H](C)CO)S2(=O)=O	-6.2	0.3	/	5.6	/
Cn1c(N)c(C(=O)COC(=O)CCc2nc3ccccc3s2)c(=O)n(C)c1=O	31.3*	3.8	-6.8	-5.9	3.2
O=C(CSc1nnc(CNc2ccccc2)o1)N1CCc2ccccc21	8.2	1.6	6.5	3.3	/
O=C1NC(Cc2cnc[nH]2)C(=O)N2CCCC12 (centres undefined)	0.9	12.6	/	0.2	/
SMILES	ASAP1 GAP inh	ARFGAP1 inhibitor	NadD block	rCAG RNA binder	ASAP1 inh confirm
NS(=O)(=O)c1ccc(CCNc2nc3c(-c4cccc(F)c4)nnn3c3ccccc23)cc1	55.4*	0.2	29.9	3.7	87.6*
Cc1ccc(Cl)c2sc(NC(=O)C3=COCCO3)nc12	26.8*	7.9	-4.5	8.7	14.2
O=c1c2ccccc2n(Cc2ccno2)n1[C@@H](Cc1ccccc1)Cn1cc(-c2ccc(-c3ccccc3)cc2)nn1	/	/	/	10.4	/
COc1ccc(-c2[nH]ncc2/C=N\NC(=O)c2ccc(Br)o2)cc1OC	25.2*	19.4	-3.7	1.2	17.4
Cc1ccc(S(=O)(=O)c2c(N)n(CCCN(C)C)c3nc4ccccc4nc23)cc1	-2.7	0.6	-7.9	6.0	/
Cc1cccc(N=Nc2c(N)n[nH]c2-c2ccc(Cl)cc2)c1	26.2*	10.3	-4.0	40.5*	17.5
O=C(COc1ccccc1Cl)Nc1cc(NC(=O)COc2ccccc2Cl)cc(C(=O)O)c1	-0.3	10.6	9.7	9.1	/
Cn1c(=O)cc(OCC(=O)N2CCN(c3ccccc3Cl)CC2)c2ccccc21	/	/	/	1.1	/
CC(/C=C/c1ccccc1)=N\NC(=O)CNC(=O)c1ccccc1Cl	24.7*	0.7	4.2	-1.0	4.6
COc1cc2cc(C(=O)N/N=C/c3ccccc3Cl)[nH]c2cc1OC	27.6*	5.6	-6.7	1.8	53.4*
CC1CCCCN1C(=O)COC(=O)c1cc([N+](=O)[O-])ccc1N1CCOCC1 (centres undefined)	29.4*	2.8	-0.4	-6.2	3.8
OCC[C@@H]1C[C@H](O)[C@@H](O)[C@@]2(OCc3cc(Cl)ccc32)O1	24.9*	5.4	-4.2	4.9	4.2
C=CCN(CC=C)CCOc1cc(C)ccc1[N+](=O)[O-]	24.9*	-7.8	3.9	-4.4	0.1
COC(=O)[C@]12C[C@H](CC(=O)N3CCC(c4ccccc4)CC3)C(=O)N(CCC3=CCCCC3)C1=C[C@H](C(C)(C)C)O[C@@H]2C	1.2	-2.1	/	5.0	/
O=C(N/N=C/c1ccc([N+](=O)[O-])cc1)c1ccc(COc2ccccc2-c2ccccc2)cc1	31.1*	0.8	25.0	5.4	81.1*
Fc1ccc(-[n+]2nc(Nc3ccccc3)sc2-c2c3ccccc3cc3ccccc23)cc1	6.5	-10.7	16.1	17.8	/
CCOc1ccc(C2SCC(=O)N2c2c(C)n(C)n(-c3ccccc3)c2=O)cc1 (centres undefined)	0.4	-2.6	5.1	-1.5	/
COc1ccc(C(C[N+](=O)[O-])c2c(C)[nH]n(-c3ccccc3)c2=O)cc1 (centres undefined)	30.1*	25.4*	-1.0	13.1	14.4
O=C(NCC1CCCO1)c1ccc[nH]1 (centres undefined)	26.9*	10.2	1.8	-2.2	-5.0
COc1ccc(C#Cc2c(-c3ccccc3OC)oc3ccccc23)cc1	5.8	5.8	/	2.1	/
CC(NC(=O)c1ccc(CS(=O)(=O)c2ccc(Cl)cc2)o1)c1ccc2c(c1)OCCO2 (centres undefined)	27.1*	4.9	-9.1	-0.7	2.7
CC(C)N1CCCCC(NC(=O)COCc2ccccc2)C1=O (centres undefined)	/	/	/	-2.2	/
CCN1CCN(Cc2ccc(NC(=O)c3cc(NC(=O)c4cc5cccc(OC)c5o4)cc(OC)c3)cc2C(F)(F)F)CC1	29.3*!	19.6	22.5	6.1	49.4*
COC(=O)C1=CN(c2ccc(C(C)(C)C)cc2)C(N)=C(C#N)C1c1cccc2ccccc12 (centres undefined)	-1.4	0.8	/	14.2	/
Nc1[nH]c(C(=O)c2ccccc2)c(-c2ccccc2[N+](=O)[O-])c1C(=O)NCCc1c[nH]c2ccccc12	13.3	15.6	/	15.3	/
